Key:
MS2 coat protein [1] = test: apparent Kd, MS2 coat protein; higher = weaker binding; RNA-MaP array; tryptophan 2.4 mM where present; settings: designed as: ON switch for tryptophan
Method in brief: (§1)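 Designs on Illumina sequencing-chip clusters, transcribed by stalled E. coli RNA polymerase, were exposed to SNAP-549-labelled MS2 coat protein in doubling steps from 0.7 or 1.5 nM up to 3 µM, without and then with constant ligand. The buffer held 100 mM Tris-HCl pH 7.5, 80 mM KCl, 4 mM MgCl2, BSA, DTT, yeast tRNA and Tween-20. Apparent Kd values are medians of filtered per-cluster binding-curve fits to green signal normalised to red-channel RNA signal and control-cluster median Fmax.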

MS2 coat protein [2] = test: apparent Kd, MS2 coat protein; higher = weaker binding; RNA-MaP array; theophylline 2 mM where present
Method in brief: as §1

[3] = designed as: OFF switch for theophylline, no ligand
[4] = ligand present: theophylline, designed as: OFF switch for theophylline
[5] = designed as: ON switch for theophylline, no ligand
[6] = ligand present: theophylline, designed as: ON switch for theophylline

| Sequence | apparent Kd (MS2 coat protein [2]; [3]) | apparent Kd (MS2 coat protein [2]; [4]) | apparent Kd (MS2 coat protein [2]; [5]) | apparent Kd (MS2 coat protein [2]; [6]) | other results |
| --- | --- | --- | --- | --- | --- |
| AACAUGAGGAUCACCCAUGUUCUCGUGUACCGAGGACCGGUACGGCCGCCACUCGGUUCUCGCGAGGAUGGUCAAAGACUAUCCA | – | – | – | – | apparent Kd (MS2 coat protein [1]; no ligand): 19.1 nM; apparent Kd (MS2 coat protein [1]; ligand present: tryptophan): 16 nM |
| AGACAUGUAAGAUAAAUGACUUAUACAGAUACCAGACUAGUCAAUGUCCCUUGGCAGCUGCAUAACAUGAGGAUCACCCAUGUAA | 26.7 nM | 32.7 nM | – | – | – |
| AGAUUAAAGAGUGAUACCAGACUACAUGAGGAUCACCCAUGUUACAUUUGAGUAGCUUUAGUCCCUUGGCAGCACUUUAUGUACA | 45.5 nM | 17.6 nM | – | – | – |
| AGCGACAUGCGUGAUACCAGCUACAUGAGGAUCACCCAUGUACGUAGGAAACUACUGUGUAGCCCUUGGCAGCAUAGUGCAUGUC | 12.6 nM | 57.1 nM | – | – | – |
| AUAAAUAUAACCGAUACCAGCCUUAUACAUGAGGAUCACCCAUGUUAUGCUUCCUUUUUUGGCCCUUGGCAGCGGAAAUGGGUAA | – | – | 81.7 nM | 36.2 nM | – |
| AUAACUGUCAAGGAAGGUGAUCCAGCAGAUACCAGCUAGGAAACUAGCCCUUGGCAGCUGCAACAUGAGGAUCACCCAUGUAAUA | 76.8 nM | 121 nM | – | – | – |
| AUAAGUAAUGUUUCGUGUAUUAUUACAGAUACCAGACUAUCCUAUGUCCCUUGGCAGCUGGAUUACAUGAGGAUCACCCAUGUUG | 16.4 nM | 24.9 nM | – | – | – |
| AUCAGUAGAACUGAUACCAGUCAAAGGCUUUGACCUCAUAACAUGAGGAUCACCCAUGUUGACCCUUGGCAGCAGUAGGCAAGGG | 21.4 nM | 35.1 nM | – | – | – |
| AUCGCACCUGGUGAUACCAGCGUUUGCUCGCGACAUGAGGAUCACCCAUGUGGCCAGUGAUGCCCUUGGCAGCAUGGUCGGUGCA | – | – | 317 nM | 45.4 nM | – |
| AUCGUACCUGAGGAUACCAGCAUGUGAUCAUAACAUGAGGAUCACCCAUGUAAUCAGUGAUGCCCUUGGCAGCUUGAUCGGUACA | – | – | 80.1 nM | 24.9 nM | – |
| AUCGUACCUGAUGAUACCAGCAUGUGAUCGUAACAUGAGGAUCACCCAUGUGAUCAGUGAUGCCCUUGGCAGCAUGAUCGGUACA | – | – | 35.4 nM | 14.7 nM | – |
| AUGUCGUUGAAUACAGCGGCAUGGAGUGAUACCAGAAUGAUCAAAUUCCCUUGGCAGCAUGACAUGAGGAUCACCCAUGUUCGAU | – | – | 111 nM | 104 nM | – |
| AUUAUCAUGGUCAUAUAUAUAUCGUCAGAUACCAGACUAGAUAUAGUCCCUUGGCAGCUGUUACAUGAGGAUCACCCAUGUUAUA | 138 nM | 47.8 nM | – | – | – |
| CAUACUUUAGUAUGACGUGUGGGCAGUGAUACCAGAUACGAAAGUAUCCCUUGGCAGCACAACAUGAGGAUCACCCAUGUAAUUA | – | – | 20.5 nM | 31.3 nM | – |
| CAUUAAGUAACUGAUACCAGUGUACUGACAUGAGGAUCACCCAUGUUGGGUUUUGUUGUACACCCUUGGCAGCAGAAUCUUAAUG | 68.7 nM | 95.5 nM | – | – | – |
| CCUGCGUUUCUUUUCUUUCGCAGGAAUGAUACCAGUAGGGAAACCUACCCUUGGCAGCAUGGGACAUGAGGAUCACCCAUGUUUU | – | – | 166 nM | 33.4 nM | – |
| CGAUCUUUCGAAAGAAGGAUCGAGUCUGAUACCAGAGACGAAAGUCUCCCUUGGCAGCAGUGCCAACAUGAGGAUCACCCAUGUU | – | – | 15.8 nM | 15.5 nM | – |
| CGGUACAUGAGGAUCACCCAUGUGUCGGAUACCAGAGAGCCGUCUCUCCCUUGGCAGCUGGUUUUACAUGAGGAUCACCCAUGUG | 13.6 nM | 20.1 nM | – | – | – |
| CGUGUCGUAACUGAUACCAGUGUACUGACAUGAGGAUCACCCAUGUUGGGUUUUGUUGUACACCCUUGGCAGCAGAAUCGAUACG | 76.9 nM | 119 nM | – | – | – |
| CUAUAAGUAACUGAUACCAGUGUACUGACAUGAGGAUCACCCAUGUUGGGUUUUGUUGUACACCCUUGGCAGCAGAAUCUUGUAG | 62.1 nM | 85 nM | – | – | – |
| CUCGGUUGAUCCUAGCUGCCGAGAGGUGAUACCAGCAUCGAAAGAUGCCCUUGGCAGCACCAACAUGAGGAUCACCCAUGUAAUA | – | – | 55.1 nM | 483 nM | – |
| CUCUGAGUGAGUAAUCACUCAGAGGCGGAUACCAGCGAGGUCCAUCGCCCUUGGCAGCCGAACAUGAGGAUCACCCAUGUCGGUA | – | – | 10.7 nM | 14.6 nM | – |
| CUGCCAUGCAGAGAUACCAGUGCGCUCAGCACAUGAGGAUCACCCAUGUCGGCUGCCGAUCACCCUUGGCAGCUCUGCAUGGCAG | – | – | 11.4 nM | 9.11 nM | – |
| GAGCUGAUGUAGAGAAUAAAUAUAAGAGAUACCAGUACAGAAAUGUACCCUUGGCAGCUCAACUUUACAUGAGGAUCACCCAUGU | 13.9 nM | 18.8 nM | – | – | – |
| GAGCUGAUGUAGGCCGGAUAUCCGGGAGAUACCAGUACAGAAAUGUACCCUUGGCAGCUCUUUCCUACAUGAGGAUCACCCAUGU | 16.6 nM | 96 nM | – | – | – |
| GAGGUCCUGAGAGAUACCAGUGAGGCCACAUGAGGAUCACCCAUGUCCCUCACUCCGGCCCACCCUUGGCAGCUCGGAAGGUAAA | 18.1 nM | 119 nM | – | – | – |

| Sequence | apparent Kd (MS2 coat protein [2]; [3]) | apparent Kd (MS2 coat protein [2]; [4]) | apparent Kd (MS2 coat protein [2]; [5]) | apparent Kd (MS2 coat protein [2]; [6]) | other results |
| --- | --- | --- | --- | --- | --- |
| GAUGAACUAUUUGAUACCAGACAACAUGAGGAUCACCCAUGUGCGCGUCGUCCUCUGCCUGUCCCUUGGCAGCGGAUAGUUUAUC | 59.5 nM | 89.9 nM | – | – | – |
| GAUGAACUAUUUGAUACCAGACUACAUGAGGAUCACCCAUGUGUGUUAAUUUUUCAGUCAGUCCCUUGGCAGCAAAUAGUUUAUC | 61.2 nM | 146 nM | – | – | – |
| GAUGAUAUUGCAGAUACCAGACACAUGAGGAUCACCCAUGUCUCUGAGAUGAAGGAUCGUGUCCCUUGGCAGCUGCGAUAUCAUC | 32.7 nM | 338 nM | – | – | – |
| GCACCAGGUACGGAUACCAGCUGCCAGAGAUACAUGAGGAUCACCCAUGUGACCUGAUUUAGCCCUUGGCAGCUGUACCUGGUGC | – | – | 466 nM | 35.7 nM | – |
| GCAUGUGGAGUCUUACUAGAGAGGACAGAUACCAGUAAGAUGUGAUACCCUUGGCAGCUGCGAUUUACAUGAGGAUCACCCAUGU | 21.5 nM | 24.2 nM | – | – | – |
| GCCAGACAUGAGGAUCACCCAUGUAGCGAUACCAGCUCUGUUGUGAGCCCUUGGCAGCGCACUGGCAUCGUAGGUGAUCCAAUAA | – | – | 75.2 nM | 187 nM | – |
| GGGUGCGGGAUAGAUACCAGUGCCUUAAAAUAGGCACAUGAGGAUCACCCAUGUACCGGGCGCCCUUGGCAGCUAGUACCAUCCA | – | – | 127 nM | 181 nM | – |
| GGUGAUCCGUGCUGCCGGAUCAUCGGUGAUACCAGCAUCGAAAGAUGCCCUUGGCAGCACCAACAUGAGGAUCACCCAUGUAAUA | – | – | 206 nM | 73.4 nM | – |
| GGUGGCGUGACGGAUACCAGCCACCGCCGCAAGGCCACAUGAGGAUCACCCAUGUUGGGUGGCCCUUGGCAGCUGUCGUGCGGCG | – | – | 157 nM | 281 nM | – |
| GGUGGGACUUGUGAUACCAGCCCAGUUCUAAUCGAACUGCACAUGAGGAUCACCCAUGUCGGCCCUUGGCAGCAUGAGUAUUUAU | – | – | 322 nM | 19.3 nM | – |
| GGUUUCGCGGGCGAUACCAGCUUGAUCGUACUGGCCUGGUACAUGAGGAUCACCCAUGUAAGCCCUUGGCAGCGCGCGCGAGACC | 11.3 nM | 24.7 nM | – | – | – |
| GUAUGGAAACAUACUUGGGUAUCAUGAGAUACCAGUACAGAAAUGUACCCUUGGCAGCUCAAGCAUACAUGAGGAUCACCCAUGU | 18 nM | 27.1 nM | – | – | – |
| UAGGUGAUCUUCAACGGAAAACGUUGUGAUACCAGCCAACAAUACGGCCCUUGGCAGCACAUGAGGAUCACCCAUGUGUACACCG | 29.4 nM | 193 nM | – | – | – |
| UAUAUAUAUAUUGAUACCAGCAGAGAAAACAUAUAUCCUAACAUGAGGAUCACCCAUGUAUGCCCUUGGCAGCGAUAUAUAUAUA | 26 nM | 32.3 nM | – | – | – |
| UCGUGGUCCGCAAGGACCGGGAGUUGCGAUACCAGCACGGUAACGUGCCCUUGGCAGCGCACAUGAGGAUCACCCAUGUGGUGUU | 229 nM | 514 nM | – | – | – |
| UCGUGUGUUUCGGAUACCAGUGAAAUCGAUACAUGAGGAUCACCCAUGUGAGAGGAUGUACACCCUUGGCAGCUGUCUGUAUCUG | – | – | 13.1 nM | 13.7 nM | – |
| UCUUUCUAUGUAGAUACCAGCAUGUUAUAUUUCUAAUGACAUGAGGAUCACCCAUGUAAAUGCCCUUGGCAGCUACAUUUUCUUU | – | – | 23.1 nM | 16 nM | – |
| UGAUCCUGCAGGGAUACCAGCGCCGCUUGAUAACUGUGCACAUGAGGAUCACCCAUGUAGCGCCCUUGGCAGCCCAGCUAGAGGG | – | – | 25.4 nM | 23 nM | – |
| UGCACCAUAAUCAUGUUGGUGCUAGGUGAUACCAGCAUCGAAAGAUGCCCUUGGCAGCACCAACAUGAGGAUCACCCAUGUAAUA | – | – | 130 nM | 99.8 nM | – |
| UGUAACAUGAGGAUCACCCAUGUGAGUGAUACCAGAUAAGUAGUAGUCCCUUGGCAGCAUAUUGGGCGAGUGUAUAGUCUAUGCG | – | – | 146 nM | 193 nM | – |
| UGUACAUGAGGAUCACCCAUGUUACAUGAUACCAGACAUGAGAGUGUCCCUUGGCAGCAUGGAGCUGAUACGGCGGGAAGCCGGA | – | – | 26.8 nM | 32.6 nM | – |
| UGUUUGGUGCGCGAGUGUUGGAUAAUUGAUACCAGUGUAGAUGUGCGCCCUUGGCAGCGAAUCCUAACAUGAGGAUCACCCAUGU | – | – | 43.8 nM | 57.1 nM | – |
| UUAAUGGAGCUUUAAUUUACGAUUUCUGAUACCAGUGUUUCAUUUCACCCUUGGCAGCAGUGACAUGAGGAUCACCCAUGUAAUA | – | – | 25.4 nM | 23.5 nM | – |
| UUACAUGAGGAUCACCCAUGUCAUAAUGAUACCAGAUAGUUAAUGAUCCCUUGGCAGCAUAAUACCUAGACAUUUAAGUCAUAGG | – | – | 83.1 nM | 41 nM | – |
| UUUGAGAUAACAGAUACCAGCGUGUUAUAAAACAUGAGGAUCACCCAUGUAGUGAUCAAGCGCCCUUGGCAGCUGGUAUUUUAGG | – | – | 95.2 nM | 210 nM | – |
| UUUGCACAUGAGGAUCACCCAUGUACAGAUACCAGCCUCAUCUACGGCCCUUGGCAGCUGAGACAAUGGUGACGUGAUGGGCUUU | 11.3 nM | 16.2 nM | – | – | – |
